# Columns and labels:
# [1] = test system: CD28 (biotinylated 41-residue phosphopeptide corresponding to cytoplasmic region of CD28); test: SPR binding to immobilized CD28 cytoplasmic phosphopeptide; settings: 25°C
# [2] = CD thermal stability / transition curve at 222 nm; assay type: physicochemical; settings: following dissociation of the dimer
# Procedure, shortened: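 Human Grb2 SH2 (residues 60–152) expressed as GST fusion in E. coli BL21(DE3); monomer and dimer split by gel filtration. 0.04 mg mL⁻¹ in PBS pH 7.4, 1.0 cm cell; 222 nm signal heated 20–80°C at 1.0°C min⁻¹. Tm from two-state fit, zero heat-capacity change. Samples heated to 50°C, cooled to 20°C, then rerun by far-UV CD and SEC (PBS, 280 nm).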
# [3] = test system: intracellular tail of inducible T-cell co-stimulator; test: SPR binding to intracellular tail of inducible T-cell co-stimulator; settings: data not shown
# [4] = SEC analysis of monomer/dimer state; assay type: physicochemical; settings: data not shown
# [5] = fluorescence and SEC; similar to Grb2 SH2 dimer dissociating at 40–45°C; ref [39]; cited from earlier work
molecule,measurement,setting,value
"monomer: SH2 domain of human Grb2 (residues 60–152), monomer fraction purified by gel filtration","Ka,kin",[1]; association constant calculated from the two kinetic rate constants,117000 M⁻¹
same,temperature of denaturation of monomer,[2],around 60 °C
"W121S: Grb2 SH2 mutant, Trp121 replaced by Ser, by site-directed mutagenesis",ability to bind to CD28,"[1]; monomer and dimer of W121S at 800, 1600, 3200, 6400 nM",loses the ability to bind to CD28
same,binding to intracellular tail of inducible T-cell co-stimulator,[3],could not bind
Gads SH2: SH2 domain of Grb2-related adaptor downstream of Shc (Gads) (protein) WFHEGLSRHQAENLLMGKEVGFFIIRASQSSPGDFSISVRHEDDVQHFKVMRDNKGNYFLWTEKFPSLNKLVDYYRTNSISRQKQIFLRDRT,oligomeric state,[4],exists as a monomer with a small population of dimers
same,thermal transition (dimer to monomer),[5],A similar transition was recently reported

# From publication PMC6435016 (Biophysics and Physicobiology, 2019)
